ChEMBL document CHEMBL5653631, “A Potent and Selective ULK1 Inhibitor Suppresses Autophagy and Sensitizes Cancer Cells to Nutrient Stress” (iScience, 2018)

Tests used:
[1] = target: Dual specificity protein kinase CLK3 (Homo sapiens) (UniProt P49761); assay: Inhibition of human recombinant CLK3 at 40 nM in presence of ATP by radiometric assay relative to control
[2] = target: Dual specificity protein kinase CLK3 (Homo sapiens) (UniProt P49761); assay: Inhibition of human recombinant CLK3 at 40 nM related to control ULK1
[3] = target: T1, Testis-specific serine/threonine-protein kinase 1 (Homo sapiens) (UniProt Q9BXA7); assay: Inhibition of human recombinant TSSK1 at 40 nM related to control ULK1
T1 sequence (whole entry): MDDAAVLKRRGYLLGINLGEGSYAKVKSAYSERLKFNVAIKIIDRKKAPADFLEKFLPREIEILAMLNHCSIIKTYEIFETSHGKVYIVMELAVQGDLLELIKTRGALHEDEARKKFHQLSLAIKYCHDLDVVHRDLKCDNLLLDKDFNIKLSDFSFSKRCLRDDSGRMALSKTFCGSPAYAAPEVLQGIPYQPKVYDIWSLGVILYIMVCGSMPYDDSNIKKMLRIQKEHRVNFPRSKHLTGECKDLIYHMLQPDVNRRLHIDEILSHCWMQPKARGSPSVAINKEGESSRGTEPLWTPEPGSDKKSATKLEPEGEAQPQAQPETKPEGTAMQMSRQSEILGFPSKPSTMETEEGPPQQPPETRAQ

[4] = target: Serine/threonine-protein kinase 32C (Homo sapiens) (UniProt Q86UX6); assay: Inhibition of human recombinant YANK3 at 40 nM related to control ULK1
[5] = target: T2, Activin receptor type-1 (Homo sapiens) (UniProt Q04771); assay: Inhibition of human recombinant ALK2 at 500 nM in presence of ATP by radiometric assay relative to control
T2 sequence (whole entry): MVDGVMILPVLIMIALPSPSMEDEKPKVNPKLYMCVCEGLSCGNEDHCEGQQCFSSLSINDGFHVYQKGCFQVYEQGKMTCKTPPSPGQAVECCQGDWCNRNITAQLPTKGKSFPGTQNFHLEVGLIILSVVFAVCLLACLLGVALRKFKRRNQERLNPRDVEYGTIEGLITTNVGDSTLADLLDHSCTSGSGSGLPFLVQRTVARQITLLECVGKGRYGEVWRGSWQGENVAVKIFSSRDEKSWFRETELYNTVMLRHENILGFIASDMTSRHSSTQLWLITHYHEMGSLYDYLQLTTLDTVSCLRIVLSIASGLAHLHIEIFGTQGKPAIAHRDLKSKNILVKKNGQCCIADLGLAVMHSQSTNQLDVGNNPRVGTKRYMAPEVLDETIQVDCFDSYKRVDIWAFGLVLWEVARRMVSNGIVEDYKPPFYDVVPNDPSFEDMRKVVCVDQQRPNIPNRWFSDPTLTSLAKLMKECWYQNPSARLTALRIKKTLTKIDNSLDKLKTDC
How it was run: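 Panel of 327 recombinant human kinases, each assayed in vitro by radiometric activity assay in duplicate at a single inhibitor concentration per compound, chosen with reference to its ULK1 inhibition. Activity remaining was expressed as percent of vehicle control, and percent inhibition was calculated as 100 minus percent activity remaining.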

[6] = target: Protein kinase C theta type (Homo sapiens) (UniProt Q04759); assay: Inhibition of human recombinant PKCt at 500 nM in presence of ATP by radiometric assay relative to control
[7] = target: T3, Serine/threonine-protein kinase Nek9 (Homo sapiens) (UniProt Q8TD19); assay: Inhibition of human recombinant NEK9 at 500 nM related to control ULK1
T3 sequence (whole entry): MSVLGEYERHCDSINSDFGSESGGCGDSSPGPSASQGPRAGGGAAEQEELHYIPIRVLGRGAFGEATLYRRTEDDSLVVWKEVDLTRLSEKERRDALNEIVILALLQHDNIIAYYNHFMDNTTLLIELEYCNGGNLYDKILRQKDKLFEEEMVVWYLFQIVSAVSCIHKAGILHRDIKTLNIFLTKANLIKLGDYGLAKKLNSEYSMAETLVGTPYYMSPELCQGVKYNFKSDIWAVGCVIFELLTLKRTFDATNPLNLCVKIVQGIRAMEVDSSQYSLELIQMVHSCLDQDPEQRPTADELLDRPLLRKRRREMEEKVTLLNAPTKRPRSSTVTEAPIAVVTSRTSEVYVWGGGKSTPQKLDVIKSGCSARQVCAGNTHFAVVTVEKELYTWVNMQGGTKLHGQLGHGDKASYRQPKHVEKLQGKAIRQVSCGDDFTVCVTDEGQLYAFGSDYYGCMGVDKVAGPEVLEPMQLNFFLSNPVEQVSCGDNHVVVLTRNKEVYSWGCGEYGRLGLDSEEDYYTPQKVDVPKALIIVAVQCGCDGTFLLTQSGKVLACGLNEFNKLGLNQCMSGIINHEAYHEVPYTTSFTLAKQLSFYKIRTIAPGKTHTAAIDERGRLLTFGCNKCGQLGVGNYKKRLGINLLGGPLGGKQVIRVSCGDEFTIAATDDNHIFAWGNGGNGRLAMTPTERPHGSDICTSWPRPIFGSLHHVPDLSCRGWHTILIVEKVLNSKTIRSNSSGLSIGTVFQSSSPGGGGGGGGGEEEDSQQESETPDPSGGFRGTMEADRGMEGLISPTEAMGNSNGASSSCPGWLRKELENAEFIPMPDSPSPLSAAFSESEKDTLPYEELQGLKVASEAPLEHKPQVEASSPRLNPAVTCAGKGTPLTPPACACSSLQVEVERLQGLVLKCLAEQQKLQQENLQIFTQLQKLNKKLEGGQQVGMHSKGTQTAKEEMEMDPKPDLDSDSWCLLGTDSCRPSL

[8] = target: Calcium/calmodulin-dependent protein kinase type 1G (Homo sapiens) (UniProt Q96NX5); assay: Inhibition of human recombinant CaMK1g at 15 nM in presence of ATP by radiometric assay relative to control
Calcium/calmodulin-dependent protein kinase type 1G (Homo sapiens), sequence (Q96NX5 whole entry): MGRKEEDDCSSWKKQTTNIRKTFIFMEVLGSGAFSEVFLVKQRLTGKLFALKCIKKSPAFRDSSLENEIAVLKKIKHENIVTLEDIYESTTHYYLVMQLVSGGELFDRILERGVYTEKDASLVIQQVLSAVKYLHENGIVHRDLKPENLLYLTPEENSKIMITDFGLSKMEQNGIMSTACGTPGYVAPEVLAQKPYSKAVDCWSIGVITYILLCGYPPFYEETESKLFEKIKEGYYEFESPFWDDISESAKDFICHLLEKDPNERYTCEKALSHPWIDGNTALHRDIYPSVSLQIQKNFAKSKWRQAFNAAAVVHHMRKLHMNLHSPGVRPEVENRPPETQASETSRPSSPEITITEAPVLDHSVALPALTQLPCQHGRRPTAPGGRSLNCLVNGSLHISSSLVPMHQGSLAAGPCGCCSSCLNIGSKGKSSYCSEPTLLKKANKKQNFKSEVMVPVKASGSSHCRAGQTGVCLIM

Dual specificity protein kinase CLK3 (Homo sapiens), sequence (P49761 whole entry, looked up): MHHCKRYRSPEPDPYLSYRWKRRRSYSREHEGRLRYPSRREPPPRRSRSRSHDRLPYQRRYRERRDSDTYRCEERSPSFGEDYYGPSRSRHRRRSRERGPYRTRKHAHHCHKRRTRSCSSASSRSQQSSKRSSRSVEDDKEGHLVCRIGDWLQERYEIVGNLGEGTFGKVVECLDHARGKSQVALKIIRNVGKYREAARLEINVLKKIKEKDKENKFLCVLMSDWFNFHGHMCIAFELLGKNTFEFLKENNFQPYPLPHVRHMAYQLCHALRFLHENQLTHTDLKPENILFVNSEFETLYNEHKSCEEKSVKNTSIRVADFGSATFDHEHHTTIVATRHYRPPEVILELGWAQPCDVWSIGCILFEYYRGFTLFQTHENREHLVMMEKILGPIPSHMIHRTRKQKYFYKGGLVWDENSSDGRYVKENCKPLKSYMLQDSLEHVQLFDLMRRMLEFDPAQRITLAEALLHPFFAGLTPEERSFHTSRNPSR
Protein kinase C theta type (Homo sapiens), sequence (Q04759 whole entry, looked up): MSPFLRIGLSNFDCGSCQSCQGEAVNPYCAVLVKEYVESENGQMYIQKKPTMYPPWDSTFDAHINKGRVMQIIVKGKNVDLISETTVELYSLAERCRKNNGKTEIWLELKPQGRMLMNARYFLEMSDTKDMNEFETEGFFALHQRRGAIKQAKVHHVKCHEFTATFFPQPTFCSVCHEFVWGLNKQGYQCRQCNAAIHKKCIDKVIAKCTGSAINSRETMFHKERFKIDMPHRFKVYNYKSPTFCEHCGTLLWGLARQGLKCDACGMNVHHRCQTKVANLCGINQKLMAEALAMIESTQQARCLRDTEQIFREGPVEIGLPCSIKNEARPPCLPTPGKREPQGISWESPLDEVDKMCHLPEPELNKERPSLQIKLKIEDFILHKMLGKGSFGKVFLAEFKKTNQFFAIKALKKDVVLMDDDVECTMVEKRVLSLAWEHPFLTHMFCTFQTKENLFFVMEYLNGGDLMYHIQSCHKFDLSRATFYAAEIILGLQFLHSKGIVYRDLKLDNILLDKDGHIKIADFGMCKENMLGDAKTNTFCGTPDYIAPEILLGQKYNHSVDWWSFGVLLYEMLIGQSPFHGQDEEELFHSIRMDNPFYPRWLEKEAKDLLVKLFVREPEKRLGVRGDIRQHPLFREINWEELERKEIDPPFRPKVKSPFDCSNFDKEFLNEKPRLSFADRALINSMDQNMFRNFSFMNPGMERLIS
Serine/threonine-protein kinase 32C (Homo sapiens), sequence (Q86UX6 whole entry): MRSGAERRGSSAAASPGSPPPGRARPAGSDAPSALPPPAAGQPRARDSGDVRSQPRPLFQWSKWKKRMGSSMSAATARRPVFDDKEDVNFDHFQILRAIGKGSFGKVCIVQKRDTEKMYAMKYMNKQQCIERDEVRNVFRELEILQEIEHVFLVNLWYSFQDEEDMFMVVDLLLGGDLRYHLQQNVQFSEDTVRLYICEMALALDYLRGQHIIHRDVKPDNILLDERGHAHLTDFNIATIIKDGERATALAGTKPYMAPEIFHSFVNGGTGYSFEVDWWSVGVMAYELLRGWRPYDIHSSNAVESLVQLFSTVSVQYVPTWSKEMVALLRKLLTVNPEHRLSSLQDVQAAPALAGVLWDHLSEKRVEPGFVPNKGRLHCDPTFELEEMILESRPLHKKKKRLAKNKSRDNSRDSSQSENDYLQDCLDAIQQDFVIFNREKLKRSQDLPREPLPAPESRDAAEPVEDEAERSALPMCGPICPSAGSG

O=C(N[C@@H](C1CC1)C(F)(F)F)c1cc(-c2cnn3cc(-c4ccc(F)cc4)cnc23)cs1
inhibition [1]: 0% | fold change (FC) [2]: 0 | fold change (FC) [3]: 0 | fold change (FC) [4]: 0.07

CNC(=O)c1ccccc1Oc1nc(Nc2cc(OC)c(OC)c(OC)c2)ncc1Br
inhibition [5]: 46% | inhibition [6]: 0% | fold change (FC) [7]: 0

CC(C)[C@H](NC(=O)c1cc(-c2cnn3cc(-c4ccc(OCCN5CCCCC5)cc4)cnc23)cs1)C(F)(F)F
inhibition [8]: 0%
